According to ChEMBL document CHEMBL3396970, “Synthesis and biological evaluation of novel 2,3-disubstituted quinoxaline derivatives as antileishmanial and antitrypanosomal agents” (Eur J Med Chem, 2015):

Assays:
[1] = Selectivity ratio of CC50 to IC50 for promastigote stage of Leishmania amazonensis WHOM/BR/75/JOSEFA; parameters: reference not given here
[2] = system: Trypanosoma cruzi; experiment: Antitrypanosomal activity against trypomastigote stage of Trypanosoma cruzi Y infected in monkey LLC-MK2 cells after 96 hrs by Pizzi-Brener method; type: functional, organism-based
[3] = Selectivity ratio of CC50 for monkey LLC-MK2 cells to IC50 for epimastigote stage of epimastigote stage of Trypanosoma cruzi Y
[4] = system: Leishmania amazonensis; experiment: Antileishmanial activity against promastigote stage of Leishmania amazonensis WHOM/BR/75/JOSEFA after 72 hrs by hemocytometry; type: functional, organism-based
[5] = Selectivity ratio of CC50 for monkey LLC-MK2 cells to IC50 for epimastigote stage of epimastigote stage of Trypanosoma cruzi Y; type: ADME, cell-based; details: read-out: Ratio CC50/IC50
[6] = Selectivity ratio of CC50 for monkey LLC-MK2 cells to EC50 for trypomastigote stage of Trypanosoma cruzi Y; type: ADME, cell-based; details: read-out: Ratio CC50/EC50
[7] = Selectivity ratio of CC50 for monkey LLC-MK2 cells to IC50 for amastigote stage of Trypanosoma cruzi Y; type: ADME, cell-based; details: read-out: Ratio CC50/IC50
[8] = Selectivity ratio of CC50 for mouse J774A1 cells to IC50 for promastigote stage of Leishmania amazonensis WHOM/BR/75/JOSEFA; type: ADME, cell-based, J774.A1; details: read-out: Ratio CC50/IC50
[9] = system: Leishmania amazonensis; experiment: Antileishmanial activity against amastigote stage of Leishmania amazonensis WHOM/BR/75/JOSEFA infected in BALB/c mouse peritoneal macrophages after 72 hrs by Geimsa staining-based light microscopy; type: functional, organism-based
[10] = system: Trypanosoma cruzi; experiment: Antitrypanosomal activity against epimastigote stage of Trypanosoma cruzi Y after 96 hrs by hemocytometry; type: functional, organism-based
Outline: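 Log-phase parasites (promastigotes 3-day, Warren's medium + 10% FBS, 25°C; epimastigotes 4-day, LIT + 10% FBS, 28°C) seeded at 1 × 10^6 cells/mL with compound (0.1-100 µM; DMSO ≤1%). Promastigotes read at 72 h, epimastigotes at 96 h, by hemocytometer counting. IC50 by nonlinear regression.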

[11] = Selectivity ratio of CC50 for BALB/c mouse peritoneal macrophages to IC50 for amastigote stage of Leishmania amazonensis WHOM/BR/75/JOSEFA
[12] = system: Trypanosoma cruzi; experiment: Antitrypanosomal activity against amastigote stage of Trypanosoma cruzi Y infected in monkey LLC-MK2 cells after 96 hrs by Geimsa staining-based light microscopy; type: functional, organism-based; details: LLC-MK2, 96 h
Outline: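 LLCMK2 monolayers (2.5 x 10^5 cells/mL, 24 h, 37 °C, 5% CO2) infected with trypomastigotes at 10 per host cell for 24 h, washed, treated with compound (0.1 to 50 μM) 96 h. Methanol-fixed, Giemsa-stained, 200 cells counted; survival index (% infected × amastigotes/cell); IC50 by nonlinear regression.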

[13] = system: Trypanosoma cruzi; experiment: Antitrypanosomal activity against amastigote stage of Trypanosoma cruzi
[14] = system: Trypanosoma cruzi; experiment: Antitrypanosomal activity against trypomastigote stage of Trypanosoma cruzi Y infected in monkey LLC-MK2 cells after 24 hrs by Pizzi-Brener method; type: functional, organism-based; details: LLC-MK2, 24 h
Outline: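 Trypomastigotes harvested from infected LLCMK2 culture supernatant, 1 × 10^7 cells/mL with compound (0.1-50 µM), 24 h at 37°C, 5% CO2. Viability by motility (Pizzi–Brener); EC50 by nonlinear regression.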

| Compound | selectivity ratio [1] | EC50 [2] [µM] | selectivity ratio [3] | IC50 [4] [µM] | selectivity ratio [5] | selectivity ratio [6] | selectivity ratio [7] | selectivity ratio [8] | IC50 [9] [µM] | IC50 [10] [µM] | Ratio CC50/IC50 [11] | IC50 [12] [µM] | IC50 [13] [µM] | EC50 [14] [µM] |
| --- | --- | --- | --- | --- | --- | --- | --- | --- | --- | --- | --- | --- | --- | --- |
| CS(=O)(=O)c1nc2ccc(Br)cc2nc1Cl | 71.8 | 1.8 | 49.6 | 0.2 | 49.6 | 7 | 1.1 | 71.8 | 1.4 | 0.3 | 9.9 | 13.5 | – | – |
| CS(=O)(=O)c1nc2ccc(Cl)cc2nc1Cl | 66 | 6.9 | 25.9 | 0.2 | 25.9 | 4.1 | 0.9 | 66 | 3.1 | 0.3 | 4.3 | 8.6 | – | – |
| CCCCNc1nc2ccc(OC)cc2nc1S(C)(=O)=O | 17.1 | 39.2 | 108 | 2.5 | 108 | 10 | 27.3 | 17.1 | 12.9 | 3.6 | 3.3 | 14.3 | – | – |
| COc1ccc2nc(NCCO)c(S(C)(=O)=O)nc2c1 | 13.3 | 35.7 | 25.2 | 2.9 | 25.2 | 2 | 1.8 | 13.3 | 17.3 | 2.9 | 2.2 | 40.5 | – | – |
| COc1ccc2nc(NC3CCCCC3)c(S(C)(=O)=O)nc2c1 | 18.1 | 27.7 | 20.8 | 2.9 | 20.8 | 1.6 | – | 18.1 | 20.2 | 2.2 | 2.6 | > 25 | – | – |
| COc1ccc2nc(NC3CCCCC3)c([S+](C)[O-])nc2c1 (centres undefined) | 8 | 25.4 | 72.8 | 2.5 | 72.8 | 7.1 | 19.5 | 8 | 7.3 | 2.5 | 2.8 | 9.3 | – | – |
| COc1ccc2nc(Cl)c(NCc3ccccc3)nc2c1 | 5.4 | > 50 | 22.2 | 24.5 | 22.2 | – | – | 5.4 | 25 | 15.9 | 5.3 | > 20 | – | – |
| O=C(Cn1ccnc1[N+](=O)[O-])NCc1ccccc1 [BENZNIDAZOLE] | – | – | – | – | – | – | – | – | – | 8.1 | – | – | 26.1 | 3.4 |
